Laboratory results reported in ChEMBL document CHEMBL1649552 (2009).
Values after ≈ are worked out from the molar mass of the structure shown.

Experiments:
Type in all cases: functional
Streptococcus pneumoniae [1] = assay: Antibacterial activity against Streptococcus pneumoniae assessed as intermediate isolates by CLSI M100-S17 method
Summary of the method: (§1)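 CLSI broth microdilution on clinical isolates, using frozen in-house-prepared panels of test and comparator agents. MICs were read after 20 to 24 h incubation at 35°C in ambient air. Susceptible/intermediate categories were assigned by CLSI M100-S17 guidelines.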

Streptococcus pneumoniae [2] = assay: Antibacterial activity against Streptococcus pneumoniae by CLSI M100-S17 method
Streptococcus pneumoniae [3] = assay: Antibacterial activity against Streptococcus pneumoniae assessed as susceptible isolates by CLSI M100-S17 method; summary of the method: as §1
Streptococcus pneumoniae [4] = assay: Antibacterial activity against Streptococcus pneumoniae assessed as resistant isolates by CLSI M100-S17 method
Summary of the method: (§2)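 Clinical isolates were tested by CLSI broth microdilution in frozen, in-house-prepared 96-well panels of the test agent and comparator agents. MICs were read and classed as susceptible, intermediate or resistant using CLSI M100-S17 breakpoints. The value is the share of isolates in each category.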

Streptococcus agalactiae [5] = assay: Antibacterial activity against Streptococcus agalactiae by CLSI M100-S17 method
Moraxella catarrhalis = assay: Antibacterial activity against Moraxella catarrhalis by CLSI M100-S17 method
Streptococcus pyogenes [6] = assay: Antibacterial activity against Streptococcus pyogenes by CLSI M100-S17 method
Streptococcus agalactiae [7] = assay: Antibacterial activity against Streptococcus agalactiae assessed as susceptible isolates by CLSI M100-S17 method; summary of the method: as §1
Streptococcus pyogenes [8] = assay: Antibacterial activity against Streptococcus pyogenes assessed as susceptible isolates by CLSI M100-S17 method; summary of the method: as §1
Enterococcus faecium = assay: Antibacterial activity against Enterococcus faecium by CLSI M100-S17 method
[9] = system: Staphylococcus epidermidis; assay: Antibacterial activity against methicillin-susceptible Staphylococcus epidermidis assessed as susceptible isolates by CLSI M100-S17 method
Staphylococcus aureus [10] = assay: Antibacterial activity against methicillin-susceptible Staphylococcus aureus by CLSI M100-S17 method
Staphylococcus aureus [11] = assay: Antibacterial activity against methicillin-resistant Staphylococcus aureus assessed as susceptible isolates by CLSI M100-S17 method
[12] = system: Staphylococcus epidermidis; assay: Antibacterial activity against methicillin-resistant Staphylococcus epidermidis by CLSI M100-S17 method
[13] = system: Staphylococcus epidermidis; assay: Antibacterial activity against methicillin-susceptible Staphylococcus epidermidis by CLSI M100-S17 method
Staphylococcus aureus [14] = assay: Antibacterial activity against methicillin-susceptible Staphylococcus aureus assessed as resistant isolates by CLSI M100-S17 method
Streptococcus agalactiae [15] = assay: Antibacterial activity against Streptococcus agalactiae assessed as intermediate isolates by CLSI M100-S17 method; summary of the method: as §1
Staphylococcus aureus [16] = assay: Antibacterial activity against methicillin-resistant Staphylococcus aureus by CLSI M100-S17 method
[17] = system: Staphylococcus epidermidis; assay: Antibacterial activity against methicillin-resistant Staphylococcus epidermidis assessed as susceptible isolates by CLSI M100-S17 method
Staphylococcus aureus [18] = assay: Antibacterial activity against methicillin-resistant Staphylococcus aureus assessed as resistant isolates by CLSI M100-S17 method
Staphylococcus aureus [19] = assay: Antibacterial activity against methicillin-resistant Staphylococcus aureus assessed as intermediate isolates by CLSI M100-S17 method
Streptococcus pyogenes [20] = assay: Antibacterial activity against Streptococcus pyogenes assessed as intermediate isolates by CLSI M100-S17 method; summary of the method: as §1
[21] = system: Staphylococcus epidermidis; assay: Antibacterial activity against methicillin-resistant Staphylococcus epidermidis assessed as resistant isolates by CLSI M100-S17 method
Enterococcus faecalis = assay: Antibacterial activity against Enterococcus faecalis by CLSI M100-S17 method
Streptococcus pyogenes [22] = assay: Antibacterial activity against Streptococcus pyogenes assessed as resistant isolates by CLSI M100-S17 method; summary of the method: as §2
[23] = system: Staphylococcus epidermidis; assay: Antibacterial activity against methicillin-susceptible Staphylococcus epidermidis assessed as resistant isolates by CLSI M100-S17 method
[24] = system: Staphylococcus epidermidis; assay: Antibacterial activity against methicillin-susceptible Staphylococcus epidermidis assessed as intermediate isolates by CLSI M100-S17 method
Staphylococcus aureus [25] = assay: Antibacterial activity against methicillin-susceptible Staphylococcus aureus assessed as susceptible isolates by CLSI M100-S17 method
Streptococcus agalactiae [26] = assay: Antibacterial activity against Streptococcus agalactiae assessed as resistant isolates by CLSI M100-S17 method; summary of the method: as §2
Staphylococcus aureus [27] = assay: Antibacterial activity against methicillin-susceptible Staphylococcus aureus assessed as intermediate isolates by CLSI M100-S17 method

C[C@H]1COc2c(N3CCN(C)CC3)c(F)cc3c(=O)c(C(=O)O)cn1c23.C[C@H]1COc2c(N3CCN(C)CC3)c(F)cc3c(=O)c(C(=O)O)cn1c23.O [LEVOFLOXACIN]
Activity (Streptococcus pneumoniae [1]): 0% | MIC50 (Streptococcus pneumoniae [2]): 0.5 µg/mL | MIC90 (Streptococcus pneumoniae [2]): 1 µg/mL | Activity (Streptococcus pneumoniae [3]): 99.4% | Activity (Streptococcus pneumoniae [4]): 0.6%

CC1(C)S[C@@H]2[C@H](NC(=O)Cc3ccccc3)C(=O)N2[C@H]1C(=O)O [PENICILLIN G]
MIC50 (Streptococcus agalactiae [5]): 0.06 µg/mL (≈ 0.179 µM) | MIC90 (Streptococcus agalactiae [5]): 0.25 µg/mL (≈ 0.748 µM) | Activity (Streptococcus pneumoniae [1]): 15.7% | MIC50 (Moraxella catarrhalis): > 8 µg/mL | MIC90 (Moraxella catarrhalis): > 8 µg/mL | MIC (Streptococcus pyogenes [6]): ≤ 0.03 µg/mL | MIC50 (Streptococcus pyogenes [6]): ≤ 0.03 µg/mL | MIC90 (Streptococcus pyogenes [6]): ≤ 0.03 µg/mL | MIC50 (Streptococcus pneumoniae [2]): 0.06 µg/mL (≈ 0.179 µM) | MIC90 (Streptococcus pneumoniae [2]): 0.25 µg/mL (≈ 0.748 µM) | Activity (Streptococcus agalactiae [7]): 100% | Activity (Streptococcus pneumoniae [3]): 79.3% | Activity (Streptococcus pyogenes [8]): 100% | Activity (Streptococcus pneumoniae [4]): 5%

CCC[C@@H]1C[C@@H](C(=O)N[C@@H]([C@H]2O[C@H](SC)[C@H](O)[C@@H](O)[C@H]2O)[C@H](C)Cl)N(C)C1 [CLINDAMYCIN]
MIC50 (Enterococcus faecium): > 8 µg/mL | MIC90 (Enterococcus faecium): > 8 µg/mL | Activity [9]: 61.1% | MIC50 (Streptococcus agalactiae [5]): ≤ 0.06 µg/mL | MIC90 (Streptococcus agalactiae [5]): > 8 µg/mL | MIC50 (Staphylococcus aureus [10]): ≤ 0.12 µg/mL | MIC90 (Staphylococcus aureus [10]): ≤ 0.12 µg/mL | Activity (Staphylococcus aureus [11]): 37.9% | MIC50 [12]: > 8 µg/mL | MIC50 [13]: ≤ 0.12 µg/mL | MIC90 [13]: > 8 µg/mL | Activity (Staphylococcus aureus [14]): 8.6% | Activity (Streptococcus agalactiae [15]): 2.3% | Activity (Streptococcus agalactiae [7]): 85.2% | MIC50 (Staphylococcus aureus [16]): > 8 µg/mL | MIC90 (Staphylococcus aureus [16]): > 8 µg/mL | Activity [17]: 10% | Activity (Staphylococcus aureus [18]): 61.8% | Activity (Staphylococcus aureus [19]): 0.3% | Activity (Streptococcus pyogenes [20]): 0% | Activity [21]: 90% | MIC50 (Enterococcus faecalis): > 8 µg/mL | MIC90 (Enterococcus faecalis): > 8 µg/mL | Activity (Streptococcus pyogenes [22]): 2.7% | Activity (Streptococcus pyogenes [8]): 97.3% | Activity [23]: 38.9% | Activity [24]: 0% | Activity (Staphylococcus aureus [25]): 91% | Activity (Streptococcus agalactiae [26]): 12.5% | Activity (Staphylococcus aureus [27]): 0.4%
